Source: paper PMC10150327 (NAR Cancer, 2023)

Tests used:
MRC5 SV40 cells = test: Native IdU assay, nascent ssDNA; assay type: cell-based, human; details: 2 mM HU, short treatment
MRC5SV40 fibroblasts = test: Neutral comet assay, HU-induced DSBs; assay type: cell-based, human; details: HU 24 h, inhibitor 30 min before HU
[1] = tested on: association of RAD52 with parental ssDNA; test: In situ proximity ligation assay; assay type: cell-based; details: after HU treatment
Summary of the method: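 Parental DNA was labelled with 50 μM IdU for 20 h, then 2 h in fresh DMEM before treatment. Cells were Triton-permeabilised (0.5%, 10 min, 4°C), fixed in 3% formaldehyde/2% sucrose and blocked in 3% BSA. Probes: rabbit anti-RAD52 (1:150) plus mouse anti-IdU (1:10), then PLA probes, each 1 h at 37°C. Ligation and rolling-circle amplification used a TRITC oligo. Single-antibody controls were included; spots per cell given as mean ± SE.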

RAD52–ssDNA interaction = biological target: T1, RAD52–ssDNA interaction (Homo sapiens, UniProt P43351); details: cited from earlier work
T1 sequence (P43351 1-418): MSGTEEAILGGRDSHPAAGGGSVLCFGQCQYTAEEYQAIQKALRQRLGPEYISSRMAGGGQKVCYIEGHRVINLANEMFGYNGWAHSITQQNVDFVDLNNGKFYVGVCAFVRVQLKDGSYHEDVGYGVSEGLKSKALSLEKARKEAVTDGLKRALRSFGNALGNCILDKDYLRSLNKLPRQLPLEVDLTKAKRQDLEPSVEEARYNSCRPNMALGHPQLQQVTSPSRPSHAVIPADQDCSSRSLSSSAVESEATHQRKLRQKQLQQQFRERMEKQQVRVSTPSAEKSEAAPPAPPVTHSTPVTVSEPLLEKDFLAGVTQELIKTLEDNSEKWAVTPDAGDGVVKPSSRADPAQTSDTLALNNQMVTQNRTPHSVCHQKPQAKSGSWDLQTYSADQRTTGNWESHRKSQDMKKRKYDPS

BRCA2-depleted cells = details: cited from earlier work
RPA–ssDNA interaction = RPA–ssDNA interaction (Homo sapiens, UniProt P27694); details: cited from earlier work
Chain of RPA–ssDNA interaction (P27694 whole entry): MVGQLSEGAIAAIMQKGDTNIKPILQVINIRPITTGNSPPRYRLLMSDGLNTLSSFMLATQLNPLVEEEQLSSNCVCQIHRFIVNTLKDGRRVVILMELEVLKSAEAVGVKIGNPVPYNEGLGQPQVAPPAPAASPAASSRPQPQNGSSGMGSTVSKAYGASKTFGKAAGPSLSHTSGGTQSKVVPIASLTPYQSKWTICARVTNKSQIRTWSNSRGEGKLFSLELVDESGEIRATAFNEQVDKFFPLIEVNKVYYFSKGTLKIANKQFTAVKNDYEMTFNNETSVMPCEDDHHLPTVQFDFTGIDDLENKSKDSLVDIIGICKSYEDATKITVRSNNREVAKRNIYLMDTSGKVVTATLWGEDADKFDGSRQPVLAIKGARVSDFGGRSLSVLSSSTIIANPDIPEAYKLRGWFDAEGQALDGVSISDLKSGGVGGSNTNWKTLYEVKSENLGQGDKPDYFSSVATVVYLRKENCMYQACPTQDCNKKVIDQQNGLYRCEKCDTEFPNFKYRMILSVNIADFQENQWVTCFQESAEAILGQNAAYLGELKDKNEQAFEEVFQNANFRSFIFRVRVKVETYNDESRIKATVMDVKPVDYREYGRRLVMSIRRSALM
Chain of RPA–ssDNA interaction (P15927 whole entry partner): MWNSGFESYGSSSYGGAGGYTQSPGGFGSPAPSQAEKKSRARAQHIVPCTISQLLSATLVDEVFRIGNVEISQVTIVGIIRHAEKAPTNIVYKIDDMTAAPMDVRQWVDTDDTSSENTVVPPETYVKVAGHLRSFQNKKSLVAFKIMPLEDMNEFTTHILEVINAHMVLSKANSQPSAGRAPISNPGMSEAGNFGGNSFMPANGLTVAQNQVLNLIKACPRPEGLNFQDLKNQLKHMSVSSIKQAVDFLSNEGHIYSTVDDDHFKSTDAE
Chain of RPA–ssDNA interaction (P35244 whole entry partner): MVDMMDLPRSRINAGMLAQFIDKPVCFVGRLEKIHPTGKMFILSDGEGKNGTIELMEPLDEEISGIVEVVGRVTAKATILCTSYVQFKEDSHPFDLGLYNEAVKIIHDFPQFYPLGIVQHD

[2] = tested on: complemented cell line (HA); details: cited from earlier work
EUFA423F = details: cited from earlier work
mass photometry = biological target: the molecule itself; test: mass photometry

Oc1cc(O)c2c(c1)O[C@H](c1cc(O)c(O)c(O)c1)[C@H](O)C2 [EGC, epigallocatechin]
Exposure of nascent ssDNA (native anti-IdU IF) (MRC5 SV40 cells): significantly increased the level of ssDNA
DSBs formation (tail moment) in HU-treated cells (MRC5SV40 fibroblasts): significantly reduced
Association of RAD52 with parental ssDNA (PLA spots per cell) [1]: supressed
Competition with ssDNA binding to RAD52 (RAD52–ssDNA interaction): competed with ssDNA binding to RAD52
Specificity for RAD52 (RAD52–ssDNA interaction): highly specific to RAD52
Toxicity to BRCA2-depleted cells (BRCA2-depleted cells): selectively toxic

O=C(O[C@@H]1Cc2c(O)cc(O)cc2O[C@@H]1c1cc(O)c(O)c(O)c1)c1cc(O)c(O)c(O)c1 [EGCG, epigallocatechin gallate]
Effect on ssDNA binding to RPA (RPA–ssDNA interaction): also inhibited the RPA–ssDNA interaction

CO[C@@]12[C@H](COC(N)=O)C3=C(C(=O)C(C)=C(N)C3=O)N1C[C@@H]1N[C@@H]12 [mitomycin C]
Sensitivity of complemented cell line (HA) [2]: resistant

C[C@]1(c2nc3c(C(N)=O)cccc3[nH]2)CCCN1 [veliparib]
Sensitivity of complemented cell line (HA) [2]: resistant
Sensitivity of EUFA423F cells (EUFA423F): sensitive

B1: 6xHis-tagged human RAD52 (wild type) (natural protein)
chain: MSGTEEAILGGRDSHPAAGGGSVLCFGQCQYTAEEYQAIQKALRQRLGPEYISSRMAGGGQKVCYIEGHRVINLANEMFGYNGWAHSITQQNVDFVDLNNGKFYVGVCAFVRVQLKDGSYHEDVGYGVSEGLKSKALSLEKARKEAVTDGLKRALRSFGNALGNCILDKDYLRSLNKLPRQLPLEVDLTKAKRQDLEPSVEEARYNSCRPNMALGHPQLQQVTSPSRPSHAVIPADQDCSSRSLSSSAVESEATHQRKLRQKQLQQQFRERMEKQQVRVSTPSAEKSEAAPPAPPVTHSTPVTVSEPLLEKDFLAGVTQELIKTLEDNSEKWAVTPDAGDGVVKPSSRADPAQTSDTLALNNQMVTQNRTPHSVCHQKPQAKSGSWDLQTYSADQRTTGNWESHRKSQDMKKRKYDPS
stoichiometry N (mass photometry): 10
